Screening data as filed in PubChem BioAssay.
EBI2 block – blocks human EBI2 receptor beta-arrestin signaling; P32249; EBI2 beta-arrestin recruitment, luminescence, 7a,25-OHC stimulated; inhibition, % at 5 µM; 0.81% of 360,000 active; in the data active = inhibition above about 38%;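 note: enzyme fragment complementation signal reports receptor beta-arrestin coupling in cells; 0% = agonist plus DMSO wells and 100% = wells without agonist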
Target sequence (P32249 whole entry, looked up, the tested form may be a part): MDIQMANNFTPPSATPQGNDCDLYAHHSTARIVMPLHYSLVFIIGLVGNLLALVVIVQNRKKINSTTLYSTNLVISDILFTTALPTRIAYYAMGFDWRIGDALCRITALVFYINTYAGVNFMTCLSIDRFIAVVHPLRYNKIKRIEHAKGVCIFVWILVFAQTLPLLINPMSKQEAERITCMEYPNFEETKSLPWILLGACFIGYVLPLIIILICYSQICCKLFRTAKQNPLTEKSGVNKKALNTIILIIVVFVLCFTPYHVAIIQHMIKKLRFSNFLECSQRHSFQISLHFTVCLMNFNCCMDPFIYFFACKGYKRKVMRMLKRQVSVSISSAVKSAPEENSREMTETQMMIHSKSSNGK
MPTP block – inhibitors of mitochondrial permeability transition pore | 1.4% of 360,000 active | AID 602449 | isolated mouse mitochondria, Ca2+ swelling absorbance, 30 min | inhibition, % at 10 µM;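 active = inhibition of 50% or more, scaled per plate between neutral and stimulator controls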;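 note: 0% = DMSO wells given calcium and 100% = 1 mM EGTA wells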
NR3A LBD binder – modulates the human NR3A ligand-binding domain; Tm shift relative to glycine control, % at 25 µM; 2.5% of 340,000 active; NR3A LBD differential scanning fluorimetry, Tm shift; 0% = protein alone, 100% = glycine-bound protein; AID 1259313;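 active = melting temperature shift of at least 10% of the positive control shift, at one fixed dose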
SENP1 inh – SENP1 (human) catalytic domain inhibition; recombinant SENP1 catalytic domain, CyPet-SUMO1-YPet FRET cleavage; 0.21% of 360,000 active; inhibition, % at 10 µM; Q9P0U3;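 active = inhibition at least 30% at 10 µM, raw YFP signal under a set limit, fluorescence ratio 0.5 to 1.5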;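 note: 0% = enzyme with DMSO and 100% = no enzyme wells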
Target sequence (Q9P0U3 419-644 limits assumed): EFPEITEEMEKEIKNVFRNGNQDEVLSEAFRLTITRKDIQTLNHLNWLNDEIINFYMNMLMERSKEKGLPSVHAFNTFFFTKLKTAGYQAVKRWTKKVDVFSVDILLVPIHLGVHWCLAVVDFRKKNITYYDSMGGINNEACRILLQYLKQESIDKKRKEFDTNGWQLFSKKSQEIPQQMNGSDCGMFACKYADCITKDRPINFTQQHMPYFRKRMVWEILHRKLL
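Controls: no-enzyme wells low, DMSO-plus-enzyme wells high control. Test system: human recombinant His6-tagged SENP1 catalytic domain enzyme. Reagent: SFCypet-SUMO1-SFYpet FRET protein substrate, 25 nM final. Doses: one dose per compound, 10 µM, 0.5% DMSO. Detection: FRET, CFP and YFP emission. Timing: 50 min reaction at room temperature.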
EBI2 antag conf – confirmation of human EBI2 receptor antagonists; EBI2 beta-arrestin luminescence, 7a,25-OHC antagonism; inhibition, % at 5 µM; shares compounds with EBI2 block; 29% of 2,400 active; AID 651997;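 active = inhibition of at least 50%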
EBI2 agonist – counter-screen for EBI2 antagonists: EBI2 agonist activity. EBI2-expressing cells, agonist mode, luminescence, 60 min; 0% vehicle, 100% 7α,25-dihydroxycholesterol control. activation, % at 5 µM. AID 652000. shares compounds with EBI2 block. 2,400 tested, under 10 active;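 active = activation of at least 50%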
bGal counter – beta-galactosidase inhibition counter-screen; shares compounds with EBI2 block; purified beta-galactosidase, luminescent Galacton Star, 15 min; inhibition, % at 5 µM; 1% of 2,400 active; AID 652176;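 active = replicate-average signal at least 3 plate SD below neutral wells, shown as high inhibition, flagging enzyme-inhibiting false positives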;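 note: 0% = DMSO wells with enzyme and 100% = wells lacking enzyme; higher means stronger loss of beta-gal luminescence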
* = called active by the depositor; nt = no result given. This is a sample that favours compounds with a hit; in the whole collection about 4.4% have one here.

SMILES	EBI2 block	MPTP block	NR3A LBD binder	SENP1 inh	EBI2 antag conf	EBI2 agonist	bGal counter
Clc1cnc(N/N=C/c2ccncc2)c(Cl)c1	-2	-2	1	1	nt	nt	nt
COc1ccc(S(=O)(=O)N2CCCC(C(=O)N3CCCC3)C2)cc1OC (centres undefined)	1	-2	0	1	nt	nt	nt
Cc1nnc(NC(=O)C2CC(=O)N(c3ccccc3)C2)s1 (centres undefined)	-7	-1	2	0	nt	nt	nt
C[C@@H]1CN([C@@H](C)CO)C(=O)c2cccc(NC(=O)C3CCCCC3)c2O[C@@H]1CN(C)Cc1ccc(Cl)c(Cl)c1	18	-1	-10	1	nt	nt	nt
O=C(CN1C(=O)NC(Cc2c[nH]c3ccccc23)C1=O)Nc1cccc(S(=O)(=O)N2CCCC2)c1 (centres undefined)	-6	0	-4	-2	nt	nt	nt
CCOC(=O)C1CCN(C(=O)c2cc3c(s2)-c2ccccc2OC3)CC1	79*	0	2	0	74*	1	0
CC(=O)c1ccc(NC(=O)C2CCCNC2=O)cc1 (centres undefined)	55*	-1	-1	-54	8	1	7
COc1cccc(Nc2nc(-c3sc(C)nc3C)cs2)c1	48*	-1	12*	1	59*	1	4
COC(=O)C[C@@H]1C[C@@H]2c3cc(NS(=O)(=O)c4ccc(F)cc4)ccc3O[C@@H]2[C@H](CO)O1	-6	-1	nt	-3	nt	nt	nt
NC(=N\N=Cc1ccccc1)/C(N)=N/N=Cc1ccccc1	48*	0	-2	2	38	1	-3
COC(=O)c1cc(=O)n(CCc2ccc(OC)c(OC)c2)c(=Nc2ccc(F)c(Cl)c2)s1	63*	0	0	3	62*	-1	-8
O=C(COc1ccccc1)N1CCN(c2ccc([N+](=O)[O-])c(N3CCCCC3)c2)CC1	50*	2	-2	3	20	0	12
O=C(Nc1ccc(S(=O)(=O)N2CCOCC2)cc1)c1cccs1	-6	-1	-3	1	nt	nt	nt
O=C(CN1CCC(n2nnc3cc(C(F)(F)F)ccc32)CC1)NCc1cccs1	58*	2	3	-1	37	1	8
Cc1ccc(CNC(=O)c2ccc(S(=O)(=O)N3CCCCCC3)cc2)cc1	72*	2	nt	1	35	-1	-8
CCOc1ccc(N2CC(C(=O)Nc3ccc(S(=O)(=O)N4CCCCC4)cc3)CC2=O)cc1 (centres undefined)	79*	-2	-3	-2	63*	-1	-21
O=C(CCc1ccc(S(=O)(=O)N2CCOCC2)cc1)Nc1c(F)cccc1F	-9	-1	-2	3	nt	nt	nt
Cc1cccc(N2CCN(C(=O)c3ccc4ccccc4c3)CC2C)c1 (centres undefined)	65*	2	-2	4	42	-1	-15
COc1cc(/C=C(\C#N)C(N)=O)ccc1OS(=O)(=O)c1ccc(C)cc1	52*	-1	0	-8	56*	1	-7
CCC(=O)NN1CCc2cc3ccc(C)cc3nc21	-7	0	2	-3	nt	nt	nt
CCN(CC)S(=O)(=O)c1ccc(C(=O)NCc2ccc(C)cc2)cc1	63*	0	5	4	55*	1	3
Cc1nnc(-c2cccc(Br)c2)c2cn(-c3ccccc3Cl)nc12	-3	12	2	3	nt	nt	nt
CSc1nc(C(=O)N2CCCC(N3CCN(c4ccccc4C)CC3)C2)cs1 (centres undefined)	1	2	-1	2	nt	nt	nt
CCc1cccc(C)c1NC(=O)CCCSc1nc2ccccc2s1	16	5	-1	2	nt	nt	nt
O=C(/C=C/c1ccc(Br)cc1)N1CCN(c2cccc(C(F)(F)F)c2)CC1	94*	11	-11	-2	81*	-1	-12
SMILES	EBI2 block	MPTP block	NR3A LBD binder	SENP1 inh	EBI2 antag conf	EBI2 agonist	bGal counter
COc1ccc(-c2cc(C(=O)N3CCN(c4ccccc4OC)CC3)no2)cc1	68*	0	2	-1	42	-2	-10
C[C@H]1CC[C@]2(O[C@H](CCO)C[C@H](O)[C@H]2O)O1	0	-1	-5	4	nt	nt	nt
COc1ccc(S(=O)(=O)N2CCN(C(=O)c3cc(-c4ccc(Br)cc4)n[nH]3)CC2)cc1OC	72*	-1	0	3	45	2	4
O=C1C=C(c2ccc(OC(F)(F)F)cc2)C[C@@H](c2ccc(F)cc2)C1	52*	5	-1	1	38	0	-8
CC(=O)c1nn(-c2ccc(Cl)cc2)cc1C(=O)c1ccc(C)cc1	88*	3	0	0	51*	1	9
Cn1c(SCc2cc(=O)[nH]c3ccccc23)nnc1-c1ccc(Br)cc1	9	1	1	1	nt	nt	nt
CCCOc1ccc(C(=O)Nc2ccc3c(c2)OCO3)cc1	52*	-1	-15	-1	20	-1	-8
O=C1[C@@H]2Cc3c([nH]c4ccccc34)C(c3cccc([N+](=O)[O-])c3)N2C(=O)CN1C1CCN(Cc2ccccc2)CC1 (some centres undefined)	41*	1	nt	-1	37	0	5
O=c1[nH]nc(CNc2ccc(OC(F)(F)F)cc2)c2ccccc12	52*	4	-3	0	29	-1	-7
CC(=O)Nc1ccc(S(=O)(=O)N(C)CC(=O)NNC(=O)c2cccs2)cc1	3	-1	-1	-11	nt	nt	nt
COc1ccc([C@H]2C[C@H](O)[C@@H](n3cc(COC(=O)c4ccccc4)nn3)CN2C(=O)C2CCCCC2)cc1	-1	0	nt	1	nt	nt	nt
O=C(c1cccnc1)c1ncc(C(F)(F)F)cc1Cl	-2	-1	5	3	nt	nt	nt
O=C(NC(Cc1ccccc1)C(=O)O)/C(=C\c1ccc(Cl)cc1)NC(=O)c1ccccc1 (centres undefined)	-10	-1	-2	-19	nt	nt	nt
CCCCCCSc1cc(-c2nc3cc(C)ccn3c2NC2CCCCC2)ccc1OC	0	10	-13	0	nt	nt	nt
CCc1ccccc1Oc1nc(NC(C)C)nc2ccsc12	4	-1	nt	-1	nt	nt	nt
O=C(O)CCCCCN1C(=O)/C(=C\c2cn(-c3ccccc3)nc2-c2cccs2)SC1=S	27	40	7	11	nt	nt	nt
CCCC1NC(=O)c2cc3ccccc3cc2-n2c1nc1ccc(C)cc1c2=O (centres undefined)	57*	-1	nt	-2	44	2	7
O=C(NC1=NCCS1)c1sc2ccccc2c1Cl	-5	1	2	2	nt	nt	nt
CCN(CC)S(=O)(=O)c1cccc(-c2nnc(SCCOc3ccccc3C)o2)c1	50*	2	3	2	35	0	-1
O=C(COc1ccc2ccccc2c1)Nc1ccccc1C(=O)O	1	-1	0	0	nt	nt	nt
CCOC(=O)c1sc(NC(=O)CN2CCN(c3ccccc3)CC2)nc1C	-7	0	0	-2	nt	nt	nt
